Consider 3 compounds from ChEMBL document CHEMBL3232980, “Studies on the antiproliferative effects of tropolone derivatives in Jurkat T-lymphocyte cells” (2014).

SMILES strings stand for the structures. Activity calls are given as the source filed them. The calls are words filed in the database; no cut-off is given here.

In assay [1] the target is T1, Histone deacetylase (Homo sapiens) (UniProt Q13547+O15379+Q9UBN7+Q92769+Q9UQL6+Q8WUI4+Q9BY41+Q96DB2+P56524+Q9UKV0+Q969S8). The following applies: Jurkat.
Assay [2] relates to Jurkat. The assay is described as follows: Induction of apoptosis in human Jurkat cells assessed as viable cells at 10 uM after 24 hrs by annexin V-FITC/propidium iodide staining-based FACS flow cytometric analysis (reference value: 99.3%). The class given is functional. Particulars: read-out: Activity. In outline: (§1)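 About 1 × 10^6 log-phase Jurkat cells treated in 6-well plates; untreated controls. Cells washed in cold PBS and resuspended in annexin-binding buffer (10 mM HEPES, 140 mM NaCl, 2.5 mM CaCl2, pH 7.4). Stained with FITC-annexin V plus propidium iodide, then gated by flow cytometry: live (AnnV−/PI−), early apoptotic (AnnV+/PI−), late apoptotic/necrotic (AnnV+/PI+).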
A general note: Flow cytometry measures light scatter and fluorescence of single cells or particles in a stream.

Assay [3] concerns Jurkat. The assay is described as follows: Induction of apoptosis in human Jurkat cells assessed as caspase 3/7 activation at 10 uM after 12 hrs by luminescence assay (reference value: 69,935 +/- 7003.63 no unit). The class given is functional.
Assay [4] has as its system Jurkat. Kind of assay: Cell cycle arrest in human Jurkat cells assessed as accumulation at G2/M-phase at 10 uM after 24 hrs by propidium iodide staining-based flow cytometric analysis (reference value: 14.30%). The class given is functional.
Assay [5] has as its target T1, Histone deacetylase (Homo sapiens). The following applies: Jurkat, at 10 µM.
For assay [6], the system named is Jurkat. The assay is described as follows: Cell cycle arrest in human Jurkat cells assessed as accumulation at S-phase at 10 uM after 36 hrs by propidium iodide staining-based flow cytometric analysis (reference value: 23%). The class given is functional.
The subject of assay [7] is Jurkat. Kind of assay: Cell cycle arrest in human Jurkat cells assessed as accumulation at G0/G1-phase at 10 uM after 36 hrs by propidium iodide staining-based flow cytometric analysis (reference value: 1.80%). The class given is functional.
The subject of assay [8] is Jurkat. Kind of assay: Cell cycle arrest in human Jurkat cells assessed as accumulation at G1-phase at 10 uM after 36 hrs by propidium iodide staining-based flow cytometric analysis (reference value: 59.10%). The assay is classed as functional.
Assay [9] has as its system Jurkat. The assay is described as follows: Induction of apoptosis in human Jurkat cells assessed as caspase 3/7 activation at 10 uM after 24 hrs by luminescence assay (reference value: 136,627 +/- 31846.96 no unit). The class given is functional.
Assay [10] deals with Jurkat. Kind of assay: Cell cycle arrest in human Jurkat cells assessed as accumulation at S-phase at 10 uM after 24 hrs by propidium iodide staining-based flow cytometric analysis (reference value: 20.90%). The class given is functional.
Assay [11] has as its system Jurkat. The assay is described as follows: Cell cycle arrest in human Jurkat cells assessed as accumulation at G2/M-phase at 10 uM after 12 hrs by propidium iodide staining-based flow cytometric analysis (reference value: 10%). The class given is functional.
Assay [12] deals with Jurkat. Kind of assay: Induction of apoptosis in human Jurkat cells assessed as caspase 8 responsive cells level at 10 uM after 24 hrs by FACS flow cytometric analysis (reference value: 0.32%). The class given is functional.
The subject of assay [13] is Jurkat. The assay is described as follows: Induction of apoptosis in human Jurkat cells assessed as cell death at 10 uM after 24 hrs by annexin V-FITC/propidium iodide staining-based FACS flow cytometric analysis (reference value: 0.348%). The class given is functional. The method in brief: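 ~1×10^6 log-phase Jurkat cells (RPMI 1640, 10% FBS, pen/strep, L-glutamine) treated in 6-well plates; untreated wells as controls. Cells washed in cold PBS and resuspended in annexin-binding buffer (10 mM HEPES, 140 mM NaCl, 2.5 mM CaCl2, pH 7.4). Stained with fluorescein-annexin V plus PI and read by flow cytometry. Gates: live A−/PI−, early apoptotic A+/PI−, late apoptotic/necrotic A+/PI+.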

For assay [14], the system named is Jurkat. The assay is described as follows: Cell cycle arrest in human Jurkat cells assessed as accumulation at G1-phase at 10 uM after 24 hrs by propidium iodide staining-based flow cytometric analysis (reference value: 60.90%). The class given is functional.
Assay [15] relates to Jurkat. Kind of assay: Cell cycle arrest in human Jurkat cells assessed as accumulation at S-phase at 10 uM after 12 hrs by propidium iodide staining-based flow cytometric analysis (reference value: 19.5%). The assay is classed as functional.
Assay [16] has as its system Jurkat. Kind of assay: Cell cycle arrest in human Jurkat cells assessed as accumulation at G1-phase at 10 uM after 12 hrs by propidium iodide staining-based flow cytometric analysis (reference value: 65%). The class given is functional.
Assay [17] concerns Jurkat. Kind of assay: Cell cycle arrest in human Jurkat cells assessed as accumulation at G0/G1-phase at 10 uM after 12 hrs by propidium iodide staining-based flow cytometric analysis (reference value: 4.16%). The assay is classed as functional.
Assay [18] relates to Jurkat. The assay is described as follows: Induction of apoptosis in human Jurkat cells assessed as late apoptotic cells at 10 uM after 24 hrs by annexin V-FITC/propidium iodide staining-based FACS flow cytometric analysis (reference value: 0.0401%). The class given is functional. In outline: as §1
Assay [19] concerns Jurkat. Kind of assay: Cell cycle arrest in human Jurkat cells assessed as accumulation at G0/G1-phase at 10 uM after 24 hrs by propidium iodide staining-based flow cytometric analysis (reference value: 2.39%). The class given is functional.
Assay [20] addresses T1, Histone deacetylase (Homo sapiens). Particulars: Jurkat. The source holds these as a separate data set.
In assay [21] the test system is Jurkat. Kind of assay: Cell cycle arrest in human Jurkat cells assessed as accumulation at G2/M-phase at 10 uM after 36 hrs by propidium iodide staining-based flow cytometric analysis (reference value: 14.20%). The assay is classed as functional.
Assay [22] concerns Jurkat. The assay is described as follows: Induction of apoptosis in human Jurkat cells assessed as caspase 3/7 activation at 10 uM after 6 hrs by luminescence assay (reference value: 59,417 +/- 10002.74 no unit). The class given is functional.
In assay [23] the test system is Jurkat. The assay is described as follows: Induction of apoptosis in human Jurkat cells assessed as early apoptotic cells at 10 uM after 24 hrs by annexin V-FITC/propidium iodide staining-based FACS flow cytometric analysis (reference value: 0.32%). The class given is functional. In outline: as §1
Assay [24] concerns Jurkat. The assay is described as follows: Induction of apoptosis in human Jurkat cells assessed as caspase 3/7 activation at 10 uM after 48 hrs by luminescence assay (reference value: 109,510 +/- 4710.453 no unit). The class given is functional.
The subject of assay [25] is Jurkat. The assay is described as follows: Increase in p21 protein expression in human Jurkat cells at 10 to 50 uM after 24 hrs by FACS flow cytometric analysis. The assay is classed as functional, cell-based. The method in brief: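 Jurkat cells (~1 × 10^6, log phase) treated 24 h at 10 or 50 µM; no-inhibitor controls. Fixed in 4% PFA for 20 min, held overnight at 4°C in 5% BSA/PBS, permeabilized with 0.5% Triton X-100, blocked with 10% goat serum. Stained with anti-p21 (1:100) and FITC secondary (1:1000). Read-out was geometric mean fluorescence intensity by flow cytometry.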

In assay [26] the test system is Jurkat. Kind of assay: Increase in p21 mRNA level in human Jurkat cells at 10 to 50 uM after 24 hrs by quantitative RT-PCR analysis. The assay is classed as functional, cell-based. The method in brief: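 Roughly 5 × 10^6 Jurkat cells treated 24 h at 10 and 50 µM; untreated cells served as controls. RNA extracted with Trizol, and 2 µg reverse-transcribed. p21 and beta-actin quantified by TaqMan real-time PCR, run in triplicate.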

For `O=c1cc(-c2ccccc2)cccc1O`, the results for the Flu intensity in assay [1] and in [20] were 2.12 and 24, respectively. In the assay with Jurkat [2], the viability at 10 µM turned out to be 99.4%. In addition, the RLU in the assay on Jurkat [3] is listed as 110650; in the assay on Jurkat [9] it was 80438; in the assay with Jurkat [22], 73949; with Jurkat [24], 71048. In addition, the Activity in the assay on Jurkat [4] worked out at 2.58%; in the assay with Jurkat [6], 14.6%; in the assay with Jurkat [7] it was 13.4%; in the assay on Jurkat [8], 65.9%; with Jurkat [10] it was 15.8%; in the assay with Jurkat [11] it was 1.25%. In addition, the Activity in the assay on Jurkat [12] amounted to 0.4%; with Jurkat [13], 0.186%; with Jurkat [14] it was 66.5%; with Jurkat [15], 10.2%; with Jurkat [16], 71.5%; with Jurkat [17], 16.3%. For the same compound, the Activity with Jurkat [18] was found to be 0.0285%; in the assay on Jurkat [19], 13.9%; in the assay with Jurkat [21], 4.35%; in the assay on Jurkat [23] it was 0.4%. For the same compound, in [5], the inhibition result is “inactive”.
For the compound `O=C(CCCCCCC(=O)Nc1ccccc1)NO` [VORINOSTAT], in the assay with Jurkat [2], the viability at 10 µM came to 62.6%. The RLU in the assay on Jurkat [3] is 157988; with Jurkat [9], 125484; with Jurkat [22] it was 53518; with Jurkat [24] it was 95463. Besides, the Activity is 12.3% in the assay on Jurkat [4]; 15.6% with Jurkat [6]; 60.8% in the assay with Jurkat [7]; 6.9% in the assay with Jurkat [8]; 19.9% in the assay with Jurkat [10]; 19.7% with Jurkat [11]. Moreover, the Activity with Jurkat [12] amounted to 35.9%; in the assay with Jurkat [13] it was 1.03%; with Jurkat [14] it was 7.46%; with Jurkat [15] it was 31.6%; in the assay on Jurkat [16], 25.9%; with Jurkat [17] it was 20.4%. Further, the Activity is reported as 0.412% in the assay with Jurkat [18], 48.9% in the assay on Jurkat [19], 14.9% with Jurkat [21] and 35.9% in the assay with Jurkat [23].
For `O=c1c(O)ccccc1-c1ccccc1`, the Flu intensity was 13.7 in assay [1] and 24.6 in assay [20]. Further, the viability at 10 µM with Jurkat [2] came to 98.9%. Besides, the RLU was determined as 97513 in the assay with Jurkat [3], 76948 with Jurkat [9], 88661 in the assay on Jurkat [22] and 105357 in the assay with Jurkat [24]. The Activity is 1.81% in the assay on Jurkat [4]; 13.3% with Jurkat [6]; 18.5% with Jurkat [7]; 64.2% with Jurkat [8]; 13.3% in the assay with Jurkat [10]; 1.39% in the assay on Jurkat [11]. The Activity is 0.43% with Jurkat [12]; 0.513% in the assay with Jurkat [13]; 70.2% with Jurkat [14]; 11.1% with Jurkat [15]; 64.3% with Jurkat [16]; 22.3% in the assay with Jurkat [17]. For the same compound, the Activity in the assay with Jurkat [18] is recorded as 0.158%; in the assay with Jurkat [19], 13.9%; with Jurkat [21] it was 2.97%; in the assay on Jurkat [23] it was 0.434%. Further, the inhibition entry in assay [5] is “inactive”. The result in the assay on Jurkat [25] was Active. Moreover, the outcome in the assay on Jurkat [26] was inactive.
